KCNK9 inh = human KCNK9 channel inhibition. HEK293 KCNK9, FluxOR thallium flux fluorescence; stronger effect = lower value. B-score at 10 µM. 1.2% of 310,000 active. AID 488922;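 active = ratio B-score over 3 SD below the library mean, with starting fluorescence within 5 SD of its mean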;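 also: negative B-score means less thallium flux so channel inhibition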
Kir21 block = inhibitors of mouse Kir2.1 inward-rectifier potassium channel; P35561; HEK293-Kir2.1, FluxOR thallium flux fluorescence; stronger effect = lower value; B-score at 10 µM; 0.85% of 310,000 active; AID 1672;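 active = fluorescence ratio B-score at or below minus 3 SD of library scores, with starting-brightness B-score within 2 SD, cut at about -4.2 in these data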;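 also: channel flux triggered by added potassium and thallium sulfate stimulus; B-score of peak minus minimum fluorescence over baseline after thallium stimulus; more negative B-score means stronger Kir2.1 block with less thallium influx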
hERG rescue = shields human hERG channel from block by proarrhythmic agents. 0.51% of 310,000 active. CHO-hERG, FluxOR thallium flux, dofetilide IC70 present. activation (rescue from dofetilide block), less the hit threshold, % at 10 µM. Q12809;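 active = activation above the mean of controls blocked by dofetilide plus 5 SD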;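 also: thallium influx through hERG after potassium depolarization seen as dye fluorescence rise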
KCNK3 block = human KCNK3 channel inhibition, primary screen; O14649; CHO-KCNK3 thallium flux, FluxOR fluorescence; stronger effect = lower value; B-score at 10 µM; 0.84% of 340,000 active; AID 602410;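 active = B-score under library mean minus 4 SD, starting fluorescence ratio at most library mean plus 5 SD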;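 also: more negative B-score means stronger inhibition of thallium flux through KCNK3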
KCNQ1 act = potentiators or activators of human KCNQ1 potassium channel. P51787. CHO-K1 KCNQ1, thallium flux FluxOR fluorescence; stronger effect = higher value. B-score at 10 µM. 0.35% of 310,000 active. AID 2648;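 active = fluorescence ratio B-score, a plate-corrected score, at least three library SD, with initial intensity B-score within 5 SD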
Target sequence (P51787 whole entry, looked up): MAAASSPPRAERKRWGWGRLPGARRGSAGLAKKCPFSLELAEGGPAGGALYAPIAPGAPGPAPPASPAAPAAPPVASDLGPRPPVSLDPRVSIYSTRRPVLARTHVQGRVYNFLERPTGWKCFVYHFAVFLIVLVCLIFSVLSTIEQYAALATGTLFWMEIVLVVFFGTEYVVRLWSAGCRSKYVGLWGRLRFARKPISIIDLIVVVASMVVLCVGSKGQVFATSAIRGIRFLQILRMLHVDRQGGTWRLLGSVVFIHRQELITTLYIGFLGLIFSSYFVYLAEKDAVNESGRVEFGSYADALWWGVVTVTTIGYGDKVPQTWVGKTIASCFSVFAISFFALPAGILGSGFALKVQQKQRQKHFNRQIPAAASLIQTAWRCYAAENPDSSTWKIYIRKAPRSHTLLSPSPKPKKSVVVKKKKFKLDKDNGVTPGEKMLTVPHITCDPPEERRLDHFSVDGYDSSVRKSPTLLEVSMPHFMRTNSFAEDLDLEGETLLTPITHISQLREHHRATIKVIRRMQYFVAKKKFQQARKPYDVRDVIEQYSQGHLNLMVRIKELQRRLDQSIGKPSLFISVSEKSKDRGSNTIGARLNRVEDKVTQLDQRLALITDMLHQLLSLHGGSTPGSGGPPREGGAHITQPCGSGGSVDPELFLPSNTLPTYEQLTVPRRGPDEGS
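assay system = KCNQ1-transfected CHO-K1 cells | medium = assay buffer with matched DMSO | probe or stimulus = depolarizing K+/Tl+ stimulus, K2SO4 and Tl2SO4 each 12.5 mM in 5x stock | dosing = single dose | incubation = dye 90 min, compound 20 min, room temperature | detection = kinetic FluxOR fluorescence, 10 s baseline plus 110 s post-stimulus | evaluation = ratio B score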
KCNQ1 block = human KCNQ1 channel inhibition; CHO-K1 KCNQ1, FluxOR thallium flux fluorescence; stronger effect = higher value; B-score at 10 µM; 1.3% of 310,000 active; AID 2642;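 active = compounds whose thallium flux B-score, printed positive for inhibition, exceeds three library SD while starting fluorescence stays within three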;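 also: channel opened by potassium depolarization with thallium stimulus after 20 min compound exposure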
The depositor's hits bear a star. The list is not random: actives were taken first. Their share in the collection is about 3.8%.

Screening O=CN1CCN(C(=O)CC(c2ccccc2)c2cc(Br)ccc2O)CC1 (centres undefined) returned KCNK9 inh inactive, Kir21 block 1.1, hERG rescue -2, KCNK3 block inactive, KCNQ1 act inactive and KCNQ1 block inactive.
Screening O=c1c(-c2ccc(Cl)cc2)[n+]([O-])c2ccccc2n1O returned KCNK9 inh inactive, Kir21 block -0.1, hERG rescue 40*, KCNK3 block inactive, KCNQ1 act 32* and KCNQ1 block inactive.
`C(=C\c1ccccn1)/c1cccnc1` gave KCNK9 inh inactive, Kir21 block -0.33, hERG rescue -11, KCNK3 block inactive, KCNQ1 act inactive and KCNQ1 block inactive.
Screening CC(=O)N1N=C(c2cccc(Cl)c2)OC1c1cccc([N+](=O)[O-])c1 (centres undefined) returned KCNK9 inh inactive, Kir21 block 2, hERG rescue -3, KCNK3 block inactive, KCNQ1 act inactive and KCNQ1 block inactive.
Screening Cc1cc(C)c(-c2c(O)c3cccnc3n(C)c2=O)c(C)c1 returned KCNK9 inh inactive, Kir21 block 1.4, hERG rescue -4, KCNK3 block inactive, KCNQ1 act inactive and KCNQ1 block inactive.
For Cc1onc(-c2ccccc2)c1C(=O)N1CCN(c2ccccc2F)CC1 the results were KCNK9 inh inactive, Kir21 block 0.1, hERG rescue -6, KCNK3 block inactive, KCNQ1 act inactive and KCNQ1 block inactive.
N=c1sccn1CC(=O)Nc1ccccc1Sc1ccccc1 was read as KCNK9 inh inactive, Kir21 block -4.8*, hERG rescue -3, KCNK3 block inactive, KCNQ1 act inactive and KCNQ1 block inactive.
For Cc1cc(Br)ccc1NC(=O)CN(C)C(=O)c1cc([N+](=O)[O-])ccc1N1CCOCC1 the results were KCNK9 inh inactive, Kir21 block -0.6, hERG rescue -13, KCNK3 block inactive, KCNQ1 act inactive and KCNQ1 block inactive.
`CCOc1ccc(N(CC(=O)NCC2CCCO2)S(=O)(=O)c2ccc(SC)cc2)cc1` (centres undefined) gave KCNK9 inh inactive, Kir21 block 0.37, hERG rescue -7, KCNK3 block inactive, KCNQ1 act inactive and KCNQ1 block inactive.
CCC(C)NCCOc1ccc(C(C)(C)c2ccccc2)cc1 (centres undefined) was read as KCNK9 inh inactive, Kir21 block -12*, hERG rescue -11, KCNK3 block inactive, KCNQ1 act inactive and KCNQ1 block inactive.
C=C1c2ccccc2S(=O)(=O)N(Cc2ccccc2)C1COCc1ccccc1 (centres undefined) was read as KCNK9 inh -6.9*, Kir21 block 0.53, hERG rescue -7, KCNK3 block inactive, KCNQ1 act inactive and KCNQ1 block inactive.
For CCOC(=O)c1c(-c2ccccc2)oc2ccc(O)c(CN3CCCC3)c12 the results were KCNK9 inh inactive, Kir21 block -12*, hERG rescue -17, KCNK3 block inactive, KCNQ1 act inactive and KCNQ1 block inactive.
CCC(=O)N1CCN=C1SCc1cccc(F)c1 was read as KCNK9 inh inactive, Kir21 block -1.3, hERG rescue -4, KCNK3 block inactive, KCNQ1 act inactive and KCNQ1 block inactive.
For CCc1cc2cc(C)cc(C)c2[nH]c1=S the results were KCNK9 inh inactive, Kir21 block -0.01, hERG rescue 9.1*, KCNK3 block inactive, KCNQ1 act inactive and KCNQ1 block inactive.
For Cc1cc(C)c2nc(Nc3nc(-c4ccccc4)cc(=O)[nH]3)nc(C)c2c1 the results were KCNK9 inh inactive, Kir21 block 0.05, hERG rescue -9, KCNK3 block inactive, KCNQ1 act inactive and KCNQ1 block inactive.
For O=[N+]([O-])c1ccc(S(=O)(=O)c2ccccc2)nc1 the results were KCNK9 inh inactive, Kir21 block -8.1*, hERG rescue -23, KCNK3 block inactive, KCNQ1 act inactive and KCNQ1 block inactive.
CCC(C)OC(=O)C[N+](C)(C)CCOC1CC2CCC1(C)C2(C)C (centres undefined) was read as KCNK9 inh inactive, Kir21 block -2.1, hERG rescue -9, KCNK3 block inactive, KCNQ1 act inactive and KCNQ1 block 7*.
Screening CCCN(CCC)C(=O)C(c1ccccc1)C1(O)CCCCC1 (centres undefined) returned KCNK3 block -8.9*.
For CCOC(=O)N/N=C/c1c(C)nn(-c2cccc(C(F)(F)F)c2)c1Cl the results were KCNK9 inh inactive, Kir21 block 1, hERG rescue -4, KCNK3 block inactive, KCNQ1 act inactive and KCNQ1 block inactive.
